Test results as given in ChEMBL document CHEMBL2163294, “2-(N-Benzyl-N-phenylsulfonamido)alkyl amide derivatives as γ-secretase inhibitors” (Bioorg Med Chem Lett, 2012).

How the values were obtained:
[1] = Inhibition of gamma-secretase-mediated amyloid beta42 production by GS H4-8 SW1-42 assay
[2] = Drug uptake in Tg2576 mouse brain at 200 umol/kg, po measured at 180 mins; assay type: ADME, organism-based; settings: read-out: Drug uptake
Outline: (§1)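 Transgenic mice received a single 200 µmol/kg dose. […] Test-compound concentrations in brain and plasma (nM) were measured at the same time point.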

[3] = system: Liver microsomes; test: Metabolic stability in human liver microsomes; assay type: ADME, Microsome
[4] = system: Liver; test: Metabolic stability in mouse liver microsomes; assay type: ADME, Microsome
[5] = system: Mus musculus; test: Antialzheimer activity in Tg2576 mouse assessed as reduction in plasma amyloid-beta40 level at 200 umol/kg, po measured at 180 mins; assay type: functional; settings: 3 h; outline: as §1
[6] = Plasma concentration in Tg2576 mouse at 200 umol/kg, po measured at 180 mins; assay type: ADME, organism-based; outline: as §1
[7] = system: Mus musculus; test: Antialzheimer activity in Tg2576 mouse assessed as reduction in brain amyloid-beta40 level at 200 umol/kg, po measured at 180 mins; assay type: functional; settings: 3 h; outline: as §1
[8] = Inhibition of gamma-secretase
[9] = target: Gamma-secretase; test: Inhibition of human gamma-secretase expressed in IMR32 cell membranes using MBPC-125 Swedish as substrate assessed as inhibition of amyloid beta40 production after 2 hrs by ELISA; settings: imr-32

| SMILES | IC50 ([1]; read-out: IC50) [nM] | also measured |
| --- | --- | --- |
| COc1ccc(CN([C@H](CC(C)C)C(=O)NN)S(=O)(=O)c2ccc(Cl)cc2)cc1 | 53 |  |
| CC(C)C[C@H](C(N)=O)N(Cc1ccccc1)S(=O)(=O)c1ccc(Cl)cc1 | 0.35 |  |
| CC(C)C[C@H](C(N)=O)N(CCCCCCN1CCOCC1)S(=O)(=O)c1ccc(Cl)cc1 | 3.5 |  |
| COc1ccc(CN([C@H](CC(C)C)C(N)=O)S(=O)(=O)c2ccc(Cl)cc2)cc1F | 0.15 |  |
| COc1ccccc1CN([C@H](CC(C)C)C(N)=O)S(=O)(=O)c1ccc(Cl)cc1 | 23 |  |
| CC(C)C[C@H](C(N)=O)N(Cc1ccc(C(C)(C)C)cc1)S(=O)(=O)c1ccc(Cl)cc1 | 0.39 |  |
| CC(C)C[C@H](C(N)=O)N(CCCCCCn1ccnc1)S(=O)(=O)c1ccc(Cl)cc1 | 4.9 |  |
| CC(C)C[C@H](C(N)=O)N(Cc1ccc(F)cc1)S(=O)(=O)c1ccc(Cl)cc1 | 0.43 |  |
| CC(C)C[C@H](C(N)=O)N(CCCc1ccccc1)S(=O)(=O)c1ccc(Cl)cc1 | 0.41 |  |
| CC(C)C[C@H](C(N)=O)N(Cc1ccc(C#N)cc1)S(=O)(=O)c1ccc(F)cc1 | 2.7 |  |
| CC(C)(C)C(=O)C[C@H](C(N)=O)N(Cc1ccc(C#N)cc1)S(=O)(=O)c1ccc(Cl)cc1 | 54 |  |
| COc1ccc(CN([C@@H]2CCCCNC2=O)S(=O)(=O)c2ccc(Cl)cc2)cc1 |  | concentration at 3 h [2]: 2200 nM; Stability [3]: 0.23 nmol/min/mg; Stability [4]: 0.22 nmol/min/mg; inhibition in vivo at 200 µmol/kg [5]: 47%; concentration at 3 h [6]: 280 nM; inhibition in vivo at 200 µmol/kg [7]: 49% |
| C[S+]([O-])CC[C@H](C(N)=O)N(Cc1ccc(C#N)cc1)S(=O)(=O)c1ccc(Cl)cc1 (stereo not given in full) | 1800 |  |
| COc1ccc(CN([C@H](CC(C)C)C(N)=O)S(=O)(=O)c2cccc(C)c2)cc1F | 9.2 |  |
| COc1ccc(CN([C@H](C)C(N)=O)S(=O)(=O)c2ccc(Cl)cc2)cc1F | 5.3 |  |
| CC(C)C[C@H](C(N)=O)N(Cc1ccc(F)c(F)c1)S(=O)(=O)c1ccc(Cl)cc1 | 0.44 |  |
| CCC[C@H](C(N)=O)N(Cc1ccc(C#N)cc1)S(=O)(=O)c1ccc(Cl)cc1 | 2.6 |  |
| COc1ccc(CN([C@H](CC(C)C)c2nc(C)no2)S(=O)(=O)c2ccc(Cl)cc2)cc1 | 2200 |  |
| CCC[C@H](C(N)=O)N(Cc1ccc(OC)c(F)c1)S(=O)(=O)c1ccc(Cl)cc1 | 0.52 | concentration at 3 h [2]: 380 nM; Stability [3]: 0.3 nmol/min/mg; Stability [4]: 0.3 nmol/min/mg; inhibition in vivo at 200 µmol/kg [5]: 41%; concentration at 3 h [6]: 840 nM; inhibition in vivo at 200 µmol/kg [7]: 72% |
| NC(=O)[C@@H](CCC(F)(F)F)N(Cc1ccc(-c2ncon2)cc1F)S(=O)(=O)c1ccc(Cl)cc1 |  | IC50 [8]: 0.3 nM |
| COc1ccc(CN([C@H](CC(C)C)C(=O)N(C)OC)S(=O)(=O)c2ccc(Cl)cc2)cc1 | 160 |  |

| SMILES | IC50 ([1]; read-out: IC50) [nM] | also measured |
| --- | --- | --- |
| C=CC[C@H](C(N)=O)N(Cc1ccc(OC)c(F)c1)S(=O)(=O)c1ccc(Cl)cc1 | 0.35 |  |
| CC(C)C[C@H](C(N)=O)N(Cc1ccc(CN(C)C)cc1)S(=O)(=O)c1ccc(Cl)cc1 | 7.7 |  |
| COc1ccc(CN([C@H](CC(C)C)C(=O)O)S(=O)(=O)c2ccc(Cl)cc2)cc1F | 220 |  |
| CC[C@H](C(N)=O)N(Cc1ccc(C#N)cc1)S(=O)(=O)c1ccc(Cl)cc1 | 4.4 |  |
| COc1ccc(CN([C@@H](C(N)=O)C(C)C)S(=O)(=O)c2ccc(Cl)cc2)cc1F | 1.4 |  |
| CNC(=O)[C@@H](CC(C)C)N(Cc1ccc(OC)cc1)S(=O)(=O)c1ccc(Cl)cc1 | 380 |  |
| COc1ccc(CN([C@H](CC(C)C)C(N)=O)S(=O)(=O)c2ccc(C(F)(F)F)cc2)cc1F | 0.27 |  |
| COc1ccc(CN(CC(N)=O)S(=O)(=O)c2ccc(Cl)cc2)cc1F | 2000 |  |
| COc1ccc(CN([C@@H](CC(C)C)C(N)=O)S(=O)(=O)c2ccc(Cl)cc2)cc1 | 315 |  |
| COc1ccc(CN([C@H](Cc2ccccc2)C(N)=O)S(=O)(=O)c2ccc(Cl)cc2)cc1 | 390 |  |
| COc1ccc(CN([C@H](CC(C)C)C(N)=O)S(=O)(=O)c2ccc(C)cc2)cc1F | 0.45 |  |
| CC(C)C[C@H](C(N)=O)N(CC1CCCCC1)S(=O)(=O)c1ccc(Cl)cc1 | 0.79 |  |
| COc1cccc(CN([C@H](CC(C)C)C(N)=O)S(=O)(=O)c2ccc(Cl)cc2)c1 | 0.59 |  |
| CCN([C@H](CC(C)C)C(N)=O)S(=O)(=O)c1ccc(Cl)cc1 | 2.3 |  |
| CC(C)C[C@H](C(N)=O)N(Cc1ccc(N(C)C)cc1)S(=O)(=O)c1ccc(Cl)cc1 | 0.27 |  |
| CC(C)C[C@H](C(=O)NN)N(Cc1ccc(C(F)(F)F)cc1)S(=O)(=O)c1ccc(Cl)cc1 | 110 |  |
| N#Cc1ccc(CN([C@H](CC2CC2)C(N)=O)S(=O)(=O)c2ccc(Cl)cc2)cc1 | 0.94 | concentration at 3 h [2]: 2800 nM; Stability [3]: 0.16 nmol/min/mg; Stability [4]: 0.17 nmol/min/mg; inhibition in vivo at 200 µmol/kg [5]: 81%; concentration at 3 h [6]: 8600 nM; inhibition in vivo at 200 µmol/kg [7]: 75% |
| CSCC[C@H](C(N)=O)N(Cc1ccc(C#N)cc1)S(=O)(=O)c1ccc(Cl)cc1 | 19 |  |
| CC(C)C[C@H](C(N)=O)N(CCCCN1CCOCC1)S(=O)(=O)c1ccc(Cl)cc1 | 9.9 |  |
| COC[C@H](C(N)=O)N(Cc1ccc(C#N)cc1)S(=O)(=O)c1ccc(Cl)cc1 | 48 |  |
| COc1ccc(CN(C(=O)c2ccc(Cl)cc2)[C@H](CC(C)C)C(N)=O)cc1F |  | IC50 [1]: Not Active |

| SMILES | IC50 ([1]; read-out: IC50) [nM] | also measured |
| --- | --- | --- |
| COc1ccc(CN([C@H](CC(C)C)c2nc(C)ns2)S(=O)(=O)c2ccc(Cl)cc2)cc1 | 1200 |  |
| CC(C)C[C@H](C(N)=O)N(CCSC(C)(C)C)S(=O)(=O)c1ccc(Cl)cc1 | 4.2 |  |
| CCCC[C@H](C(N)=O)N(Cc1ccc(C#N)cc1)S(=O)(=O)c1ccc(Cl)cc1 | 1 |  |
| CC(C)C[C@H](C(N)=O)N(Cc1ccc(C#N)cc1)S(=O)(=O)c1ccc(Cl)cc1 | 0.67 |  |
| COc1ccc(CN([C@H](CC(C)C)C(N)=O)S(=O)(=O)c2ccc(F)cc2)cc1F | 0.26 |  |
| CC(C)C[C@H](C(N)=O)N(Cc1ccc(CCl)cc1)S(=O)(=O)c1ccc(Cl)cc1 | 0.35 |  |
| CC(C)C[C@H](C(N)=O)N(CC1CCN(Cc2ccccc2)CC1)S(=O)(=O)c1ccc(Cl)cc1 | 17 |  |
| CC(C)C[C@H](C(N)=O)N(Cc1ccc(C(C)C)cc1)S(=O)(=O)c1ccc(Cl)cc1 | 0.58 |  |
| NC(=O)[C@@H](CC1CC1)N(Cc1ccc(C(F)(F)F)cc1)S(=O)(=O)c1ccc(Cl)cc1 | 0.68 | concentration at 3 h [2]: 6300 nM; Stability [3]: 0.23 nmol/min/mg; Stability [4]: 0.27 nmol/min/mg; inhibition in vivo at 200 µmol/kg [5]: 65%; concentration at 3 h [6]: 3600 nM; inhibition in vivo at 200 µmol/kg [7]: 78% |
| COc1ccc(CN([C@H](CC(C)C)C(N)=O)S(=O)(=O)c2ccc(Cl)cc2)cc1 |  | IC50 [9]: 0.19 nM |
| COc1ccc(CN([C@H](CC(C)C)C(N)=O)S(=O)(=O)c2ccccc2)cc1F | 1.7 |  |
| CS(=O)(=O)CC[C@H](C(N)=O)N(Cc1ccc(C#N)cc1)S(=O)(=O)c1ccc(Cl)cc1 | 4300 |  |
| CC(C)C[C@H](C(N)=O)N(Cc1ccc(C(F)(F)F)cc1)S(=O)(=O)c1ccc(Cl)cc1 | 0.39 |  |
| CC(C)C[C@H](C(N)=O)N(Cc1ccc(OC(F)(F)F)cc1)S(=O)(=O)c1ccc(Cl)cc1 | 0.69 |  |
| COc1ccc(CN(C(=O)Nc2ccccc2)[C@H](CC(C)C)C(N)=O)cc1F | 1100 |  |
| Cc1ccc(S(=O)(=O)N(Cc2ccc(C#N)cc2)[C@H](CC(C)C)C(N)=O)cc1 | 2.8 |  |
| COc1ccc(CN([C@H](CC(C)C)C(N)=O)S(=O)(=O)c2cccc(Cl)c2)cc1F | 7 |  |
| CC(C)C[C@H](C(N)=O)N(Cc1cc(F)cc(F)c1)S(=O)(=O)c1ccc(Cl)cc1 | 0.62 |  |
| COc1ccc(CN([C@H](CC(C)C)C(=O)NO)S(=O)(=O)c2ccc(Cl)cc2)cc1F | 19 |  |
| COc1ccc(CN([C@H](CC(C)C)C(=O)N(C)C)S(=O)(=O)c2ccc(Cl)cc2)cc1 | 1100 |  |
